UPR XBP1 act – activators of adaptive XBP1 UPR arm, primary screen, cell-based, CHO-XBP1 luciferase reporter, luminescence, uHTS. 330,000 compounds, 0.33% hits. AID 463104, 2010. activation, % at 20 µM. IRE1-XBP1 UPR activation; percent of tunicamycin response, DMSO as zero;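 active means versus positive control, 20 µM dose yields 30% or more activation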
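Material: CHO-XBP1 cells stably carrying IRE1-XBP1-driven luciferase reporter / Amount: 1000 cells per well / Compound: 20 µM, 1% DMSO / Times: 6 h treatment, 37 °C / Detection: luciferase luminescence / Measure: % activation of reporter signal versus tunicamycin and DMSO controls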
697 NFkB inh – inhibitors of PMA/ionomycin-induced NF-kB reporter, 697 cells, primary screen, B-cell NF-kB inhibitor project, cell-based, luminescence, uHTS | 697 B-cell NF-kB luciferase reporter, 16 h | inhibition, % at 4 µM | 330,000 compounds, 0.33% hits | AID 435022, 2010; in the data active means inhibition above about 35%
CHOP inhibitor – inhibitors of CHOP promoter induction, primary screen, cell-based, unfolded protein response, luciferase reporter; CHO-K1 CHOP-promoter luciferase, tunicamycin-induced, 15-18 h; inhibition, % at 10 µM; 220,000 compounds, 3.8% hits;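 active means compounds that reduced the stress-induced luciferase reporter signal by more than about 70% of percent inhibition, limit read from the data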
CHOP UPR activ – activators of apoptotic CHOP UPR arm, primary screen, cell-based, CHO-CHOP luciferase reporter, luminescence, uHTS; activation, % at 10 µM; AID 449763, 2010; UPR activation; percent of tunicamycin response over DMSO baseline; 330,000 compounds, 0.34% hits;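 active means at 10 µM dose, activation of 40% or more, normalized to positive control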
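Test system: CHO CHOP reporter cells. Input: 500 CHO-CHOP cells per well. Medium: F12 with 10% FBS. Technique: luciferase luminescence. Measure: percent activation relative to tunicamycin control. Dosing: 10 µM compound, 0.5% DMSO. Timing: 16-18 h cell attachment, then 6 h compound exposure, 37 °C.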
Jurkat NFkB inh – inhibitors of induced NF-kB luciferase reporter, primary screen, TCR NF-kB activation inhibitor project, cell-based, luminescence, uHTS; Jurkat, PMA/ionomycin-induced NF-kB luciferase reporter; inhibition, % at 4 µM; 330,000 compounds, 0.53% hits; in the data active means inhibition above about 50%
CHOP inh conf – retest of CHOP induction inhibitors, confirmation, cell-based. 2,100 compounds, 45% hits. CHO-CHOP promoter luciferase reporter, tunicamycin-induced, luminescence. shares compounds with CHOP inhibitor. inhibition, % at 10 µM. AID 504437, 2011;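 active means mean of three repeat readings of reporter signal inhibition above a set limit, cut at about 70% in these data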
Of the large screens only hits and unclear results are named; the others gave an inactive call (follow-up assays come after a bar, where shown). Shown is part of a subset that was picked to be rich in hits.

O=C(N/N=C/c1cccs1)c1cccc(NC(=O)c2ccc(Cl)cc2)c1	CHOP inhibitor 104 | CHOP inh conf 118
Cc1cc(NC(=O)C2CCCCC2)n(-c2nc3ccccc3[nH]2)n1	CHOP inhibitor 102 | CHOP inh conf inactive
Cc1ccc2nc(/C(C#N)=C\c3ccc(Oc4ccc([N+](=O)[O-])cn4)cc3)[nH]c2c1	CHOP inhibitor 97 (no result: UPR XBP1 act, 697 NFkB inh, CHOP UPR activ, Jurkat NFkB inh) | CHOP inh conf inactive
COc1ccc2c3c(cccc13)C(=O)N(O)C2=O	CHOP inhibitor 101.7 (no result: UPR XBP1 act, 697 NFkB inh, CHOP UPR activ, Jurkat NFkB inh) | CHOP inh conf 108.4
O=C(CN(C(=O)CNC(=O)c1ccco1)c1ccccc1F)NC1CCCCC1	none (no result: CHOP inhibitor)
CCOC(=O)c1c2ccc(OCC(=O)N/N=C/c3ccc(Cl)cc3)cc2n2ccccc12	CHOP inhibitor 104 (no result: UPR XBP1 act, 697 NFkB inh, CHOP UPR activ, Jurkat NFkB inh) | CHOP inh conf inactive
CCCCCCSc1nsc(NC(=O)CCC)n1	CHOP inhibitor 106.0 | CHOP inh conf 102.7
CC1CCN(S(=O)(=O)c2cccc(C(=O)NCc3ccco3)c2)CC1	none
COC(=O)c1c(NC(=O)CN2C(=O)C(=O)N(CC(C)C)C2=O)sc(C)c1C	none (no result: CHOP inhibitor)
Cc1nn(-c2ccccc2)c(OC(=O)c2cccs2)c1S(=O)(=O)c1ccccc1	CHOP inhibitor 106 | CHOP inh conf inactive
CCCC/C(C)=N/NC(=O)C(=O)NCCc1ccccc1	none
C=CCSc1n[nH]c(-c2ccc(OCCCC)cc2)n1	CHOP inhibitor 106.2 | CHOP inh conf 97.3
CC(=O)OCCCNc1cc(Sc2ccc(Cl)cc2)c2nonc2c1[N+](=O)[O-]	CHOP inhibitor 109.5 (no result: UPR XBP1 act, 697 NFkB inh, CHOP UPR activ, Jurkat NFkB inh) | CHOP inh conf 113.9
CCOc1cc(/C=N/NC(=O)C(C)Sc2ccccc2)ccc1O (centres undefined)	none
COc1cccc(NC(=O)CSCc2n[nH]c(=O)[nH]2)c1	none
CC(C)CC1NC(=O)c2ccc(Cl)cc2-n2c1nc1ccc(Cl)cc1c2=O (centres undefined)	none (no result: CHOP inhibitor)
CCCCNC(=O)CN(c1cccc(Br)c1)S(C)(=O)=O	none
COc1ccc([C@H]2Oc3cc(O)cc(O)c3C(=O)C2[C@@H]2C(=O)c3c(O)cc(O)cc3O[C@@H]2c2ccc(OC)cc2)cc1 (some centres undefined)	CHOP inhibitor 105.0 | CHOP inh conf 110.8
Cc1cc(C)c(OCC(O)CN2CCN(c3ccccn3)CC2)c(C)c1 (centres undefined)	none
COc1ccc(-c2cc(CNS(=O)(=O)c3ccc(F)cc3)on2)cc1	none
COC(=O)[C@H](Cc1ccccc1)NC(=O)O[C@@H]1C(=O)c2cc(Br)ccc2O[C@H]1c1cccc(OC)c1	none
CCCc1nc(NCc2ccco2)c(C#N)c2c1COC(C)(C)C2	CHOP inhibitor 104 | CHOP inh conf inactive
Cc1ccc(C)c(NC(=O)C2CC3c4ccccc4C2c2ccccc23)c1 (centres undefined)	CHOP inhibitor 98.8 | CHOP inh conf inactive
COc1ccc(NS(=O)(=O)c2ccc3oc(SCc4ccc(F)cc4)nc3c2)cc1	CHOP inhibitor 96.3 | CHOP inh conf inactive
CN(C)c1ccc(N=Cc2nc(-c3ccccc3)oc2OC(=O)c2cccc(Cl)c2)cc1	none
Cc1c(CC(=O)NCCC(=O)O)c(=O)oc2cc3oc4c(c3cc12)CCCC4	none (no result: CHOP inhibitor)
CS(=O)(=O)c1ccc(C(=O)OCC(=O)NC(=O)C2CCCCC2)cc1[N+](=O)[O-]	CHOP inhibitor 97 | CHOP inh conf inactive
Cc1cc(NC(=O)c2c(F)cccc2F)n(-c2nc3ccccc3[nH]2)n1	CHOP inhibitor 100 | CHOP inh conf inactive
CC1CC(=O)Nc2ccccc2N1C(=O)CN1C(=O)C(=O)N(C)C1=O (centres undefined)	none (no result: CHOP inhibitor)
Cc1cc(C2N=C(N)Nc3nc4ccccc4n32)c(C)n1-c1ccccc1Cl (centres undefined)	none
Cc1sc2nc(CSc3ccc([N+](=O)[O-])c(C(F)(F)F)c3)[nH]c(=O)c2c1C	none
CCc1ccc(N2CC(C(=O)N/N=C/c3ccccc3)CC2=O)cc1 (centres undefined)	none (no result: CHOP inhibitor)
O=[N+]([O-])/C=C1\C=CC=CN1Cc1ccc(Cl)cc1	none (no result: CHOP inhibitor)
CCCC(=O)OCCNc1cc(Sc2nc3ccccc3[nH]2)c2nonc2c1[N+](=O)[O-]	CHOP inhibitor 109.9 | CHOP inh conf 137.6
O=C(CCl)Nc1cccc(-c2cnc3ccccc3n2)c1	none (no result: CHOP inhibitor) | CHOP inh conf 83.9
CCOc1ccc(NC(=O)c2ccccc2NC(=O)CN(C)CC(=O)Nc2ccc(C)cc2)cc1	CHOP inhibitor 107.0 | CHOP inh conf inactive
O=C(OCn1ncc(Cl)c(Cl)c1=O)c1cccc(C(F)(F)F)c1	CHOP inhibitor 107 | CHOP inh conf 120
COC(=O)c1cc([N+](=O)[O-])c(-n2cncn2)c([N+](=O)[O-])c1	CHOP inhibitor 109.7 (no result: UPR XBP1 act, 697 NFkB inh, CHOP UPR activ, Jurkat NFkB inh) | CHOP inh conf inactive
O=Cc1ccc(Sc2nnc(-c3ccccc3)o2)c([N+](=O)[O-])c1	CHOP inhibitor 96.7 | CHOP inh conf inactive
COc1c(C(=O)Nc2ccc3[nH]c(=O)[nH]c3c2)cc2ccccc2c1Br	CHOP inhibitor 100 | CHOP inh conf inactive
COc1ccc(NCC(O)COc2ccc(C(C)(C)C)cc2)cc1 (centres undefined)	CHOP inhibitor 104.3 | CHOP inh conf inactive
CN(Cc1ccno1)C(=O)CC1C(=O)NCCN1CC(c1ccccc1)c1ccccc1 (centres undefined)	none
C=CCOc1c(Cl)cc(C(=S)N2CCCC2)cc1OCC	none (no result: CHOP inhibitor)
O=C(Nc1ccc2nn(-c3ccccc3)nc2c1)c1ccc2c(c1)OCCO2	none
CCOc1ccc(OCCC(=O)OCC(=O)NC(C)c2ccccc2)cc1 (centres undefined)	none (no result: CHOP inhibitor)
O=C(Cn1nc(-c2ccc3c(c2)OCCO3)ccc1=O)Nc1cccc(NC(=O)c2ccccn2)c1	none
CCN(CC(=O)NCc1ccc(F)cc1)C(=O)c1ccc(COc2ccccc2)cc1	none (no result: CHOP inhibitor)
CC(C)C[C@H](NC(=O)c1[nH]cnc1C(=O)Nc1ccccc1)C(=O)OC(C)(C)C	CHOP inhibitor 106 | CHOP inh conf 112
O=C(Nc1ccc(Cl)c(C(F)(F)F)c1)c1ccncc1	none
CCOC(=O)c1c(-c2ccc(C)cc2)csc1NC1=NS(=O)(=O)c2ccccc21	CHOP inhibitor 101 | CHOP inh conf inactive
Cc1ccccc1-c1noc(-c2ccc(O)cc2)n1	CHOP inhibitor 104.5 | CHOP inh conf inactive
CCn1c(=O)c(C(=O)NNS(=O)(=O)c2ccc(Br)cc2)c(O)c2ccccc21	CHOP inhibitor 105.3 | CHOP inh conf inactive
CC(C)Cn1c(=O)[nH]c(=O)c2c(C(F)(F)F)cc(-c3ccccc3)nc21	CHOP inhibitor 99.5 | CHOP inh conf 100.3
O=C(Cn1c(COc2ccc(Cl)cc2)nc2ccccc21)NCC(F)(F)F	none
CCCCN1CC(=O)N2[C@H]3c4ccccc4OC[C@@H]3[C@H](C(=O)OCC)[C@]2(C)C1=O	none (no result: CHOP inhibitor)
O=C(N/N=C/C=C/c1ccccc1)NC1CCCCC1	CHOP inhibitor 101.4 | CHOP inh conf inactive

Screening results as filed in PubChem.
